# Most compounds without a hit are left out; they make up all but 4.3% or so of the library.
# SUMO HTRF inh: inhibitors of in vitro SUMOylation cascade, primary screen, biochemical, HTRF, uHTS; SUMO-conjugating enzyme UBC9 (Homo sapiens), P63279; hit rate 0.36% among 290,000; HTRF SUMOylation assay, SAE1/SAE2 + UBC9; AID 2006, 2009; inhibition, % at 35 µM; in the data active = inhibition above about 50%, passing the limit was not always enough; inconclusive = no clear call, values can overlap the other calls
# Rin1-Abl PPI inh: inhibitors of Rin1-Abl protein binding, primary screen, biochemical, TR-FRET; inhibition, % at 7.35 µM; AID 588664, 2011; hit rate 0.4% among 360,000; in the data active = inhibition above about 5%, passing the limit was not always enough
# Target sequence (P00519 whole entry, looked up): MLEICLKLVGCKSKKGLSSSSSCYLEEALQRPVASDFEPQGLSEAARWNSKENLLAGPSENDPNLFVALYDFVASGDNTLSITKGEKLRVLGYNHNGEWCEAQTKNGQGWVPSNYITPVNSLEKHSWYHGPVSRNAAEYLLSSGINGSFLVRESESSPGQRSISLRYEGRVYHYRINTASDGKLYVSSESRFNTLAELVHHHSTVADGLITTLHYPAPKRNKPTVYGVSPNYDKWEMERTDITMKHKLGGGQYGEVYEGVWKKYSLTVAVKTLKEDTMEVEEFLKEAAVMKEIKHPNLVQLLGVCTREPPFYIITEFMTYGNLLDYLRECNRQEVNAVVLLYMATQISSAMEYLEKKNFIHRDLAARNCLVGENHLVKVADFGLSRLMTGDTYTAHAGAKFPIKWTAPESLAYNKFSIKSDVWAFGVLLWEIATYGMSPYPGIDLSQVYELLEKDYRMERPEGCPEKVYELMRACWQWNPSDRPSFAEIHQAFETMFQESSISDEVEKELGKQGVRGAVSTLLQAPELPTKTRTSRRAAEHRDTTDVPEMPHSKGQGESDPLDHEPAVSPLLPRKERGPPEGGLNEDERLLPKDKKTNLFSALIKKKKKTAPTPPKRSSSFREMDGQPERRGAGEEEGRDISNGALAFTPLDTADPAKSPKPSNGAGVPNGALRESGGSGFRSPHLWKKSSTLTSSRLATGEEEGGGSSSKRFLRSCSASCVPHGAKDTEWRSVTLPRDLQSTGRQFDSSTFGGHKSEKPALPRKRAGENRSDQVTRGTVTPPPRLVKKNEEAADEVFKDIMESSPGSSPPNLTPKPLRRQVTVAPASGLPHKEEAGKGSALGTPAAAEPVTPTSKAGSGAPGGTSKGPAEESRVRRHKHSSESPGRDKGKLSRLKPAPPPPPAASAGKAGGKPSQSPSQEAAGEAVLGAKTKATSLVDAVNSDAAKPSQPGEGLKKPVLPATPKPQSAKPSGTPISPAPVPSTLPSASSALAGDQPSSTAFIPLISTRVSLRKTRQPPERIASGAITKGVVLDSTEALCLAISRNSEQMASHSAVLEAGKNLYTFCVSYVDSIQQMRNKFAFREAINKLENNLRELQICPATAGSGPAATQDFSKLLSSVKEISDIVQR
# Target sequence (Q13671 whole entry, looked up): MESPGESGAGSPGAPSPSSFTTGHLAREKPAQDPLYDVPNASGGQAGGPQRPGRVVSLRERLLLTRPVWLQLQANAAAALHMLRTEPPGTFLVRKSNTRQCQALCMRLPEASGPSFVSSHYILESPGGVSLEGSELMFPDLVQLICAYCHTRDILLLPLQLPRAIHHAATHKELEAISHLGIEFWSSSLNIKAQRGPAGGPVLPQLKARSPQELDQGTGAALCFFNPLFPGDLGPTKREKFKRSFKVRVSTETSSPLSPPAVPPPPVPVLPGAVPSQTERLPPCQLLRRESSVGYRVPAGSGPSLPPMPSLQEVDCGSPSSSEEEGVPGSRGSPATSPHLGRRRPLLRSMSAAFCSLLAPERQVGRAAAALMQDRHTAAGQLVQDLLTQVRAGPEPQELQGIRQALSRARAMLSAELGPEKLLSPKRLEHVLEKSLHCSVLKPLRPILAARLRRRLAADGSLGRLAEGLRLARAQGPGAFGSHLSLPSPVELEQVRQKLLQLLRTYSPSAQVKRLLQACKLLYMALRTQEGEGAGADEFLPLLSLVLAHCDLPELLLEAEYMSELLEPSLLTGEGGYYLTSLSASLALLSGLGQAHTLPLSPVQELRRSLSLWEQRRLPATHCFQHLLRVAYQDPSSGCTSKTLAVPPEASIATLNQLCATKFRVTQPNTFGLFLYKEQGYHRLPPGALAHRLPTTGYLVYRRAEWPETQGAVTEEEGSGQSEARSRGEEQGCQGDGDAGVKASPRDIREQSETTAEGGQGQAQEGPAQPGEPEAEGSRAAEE
# ALR inh: inhibitors of human ALR sulfhydryl oxidase, primary screen, biochemical, H2O2 detection, HRP-luminol luminescence, single point; purified ALR, DTT oxidation; inhibition, % (test concentration not listed); hit rate 3.8% among 290,000; AID 485317, 2010;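 active = mean replicate inhibition above about 79%, with every replicate also reaching it, limit read from the data; inconclusive = only one of the two criteria met; inactive = mean below limit and not every replicate reaching it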
# RBBP9 inhibitor: human RBBP9 inhibitors, primary screen, biochemical, fluorescence polarization, FP-Rh probe, HTS | recombinant RBBP9 | AID 1515, 2009 | inhibition, % at 7.94 µM | hit rate 0.2% among 220,000;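 active = inhibition above the campaign mean of all tested compounds plus 3 SD, cut at about 14% in these data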
#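 Test system: recombinant human RBBP9; Timing: 30 min then 45 min, 25 °C; Detection: fluorescence polarization; Control set: RBBP9 with DMSO as uninhibited control, no-protein wells as full inhibition; Compound dosing: one concentration, 7.94 µM nominal, 0.794% DMSO; Probe or stimulus: FP-Rh activity-based probe, 375 nM before mixing.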
# UBC13 inh: UBC13 polyubiquitin chain formation inhibitors, primary screen, biochemical, TR-FRET, uHTS; Ubiquitin-conjugating enzyme E2 N (Homo sapiens), P61088; inhibition, % at 20 µM; hit rate 0.47% among 330,000; AID 485273, 2010; in the data active = inhibition above about 45%, passing the limit was not always enough; inconclusive = no clear call, values can overlap the other calls
# PREPL inh: PREPL enzyme inhibitors, primary screen, biochemical, fluorescence polarization. Prolyl endopeptidase-like (Homo sapiens), Q4J6C6. recombinant PREPL, fluorescence polarization activity-based probe. inhibition, % at 5.96 µM. hit rate 0.68% among 320,000. AID 2751, 2010; in the data active = inhibition above about 43%
# Numbers stand for hits; 0 = inactive; ? = inconclusive; - = no result shown; ! = not active in a repeat.
SMILES,SUMO HTRF inh,Rin1-Abl PPI inh,ALR inh,RBBP9 inhibitor,UBC13 inh,PREPL inh
O=C(C[C@H]1C[C@H]2c3cc(NS(=O)(=O)c4ccc(F)cc4)ccc3O[C@H]2[C@H](CO)O1)NCc1ccncc1,-,0,-,-,-,-
Oc1ccc(/C=N\Nc2cc(N3CCOCC3)nc(N3CCOCC3)n2)c(O)c1,?,0,85,0,0,0
Cc1cc(N)ccc1N=Nc1c(C)n(C)n(-c2ccccc2)c1=O,0,0,99,0,0,0
CCn1c(P(C)(=O)O)nc2cc(NC(=O)c3ccccc3Cl)ccc21,0,0,0,0,0,0
Cc1c(Cc2ccccc2)[n+](=O)c2ccccc2n1[O-],-,0,-,-,-,-
CCOC(=O)/C(C#N)=C/c1cc2cc(C)c(C)cc2nc1Cl,0,0,0,0,0,0
Cc1cc2nc(-c3cccnc3SCC(=O)NC(C)C)[nH]c2cc1C,0,0,0,0,0,0
COc1ccc(CN2C(=O)[C@@H]3C(c4ccc(F)cc4)=NO[C@@H]3C2=O)cc1,0,0,99,0,0,0
Nc1ccccc1SCc1csc(-c2ccc(Cl)cc2)n1,0,0,98,0,0,0
O=C(CSc1ncnc2nc[nH]c12)c1ccc([N+](=O)[O-])cc1,0,0,92.6,0,0,0
CCN(CC)c1ccc(NC(=O)CCNS(=O)(=O)c2ccc3c(c2)CCC(=O)N3)c(C)c1,0,0,99,-,0,0
Cc1c(OCC(=O)N[C@@H](Cc2ccccc2)C(=O)O)ccc2c3c(c(=O)oc12)CCC3,0,0,0,-,0,0
O=c1c2cc(N3CCOCC3)ccc2[nH]c(=S)n1CCc1ccccc1,0,0,-,0,0,0
O=C(c1ccc2ccccc2n1)N1CCN(c2ccccc2O)CC1,0,0,98,0,0,0
COc1ccc(CC(=O)Nc2ccc(OC)nc2)cc1,0,0,0,0,0,0
CN(C)S(=O)(=O)c1ccc(Cl)c(NC(=O)C2CCN(S(=O)(=O)c3cccs3)CC2)c1,-,0,0,-,0,0
O=C(C1CCC(Cn2c(=S)[nH]c3ccccc3c2=O)CC1)N1CCOCC1 (centres undefined),0,0,82.7,0,0,0
O=S(=O)(Nc1ccc(Cl)cc1)c1ccc2c(c1)CCO2,0,0,-,0,0,0
O=C(O)c1cc(NCc2cccs2)ccc1N1CCOCC1,0,0,98,0,0,0
C/C(=N\NC(=O)C1COc2ccccc2O1)c1ccc(N2CCOCC2)cc1 (centres undefined),0,0,0,0,0,0
COC(=O)C(F)(F)Sc1c(C)[nH]c2ccccc12,0,0,99.0,0,0,0
C(=C\c1ccccc1)/CN1CCN(C(CCc2ccccc2)c2nnnn2C2CCCCC2)CC1 (centres undefined),-,0,-,-,-,-
c1cn2cc(-c3ccc4c(c3)OCO4)nc2s1,0,0,95,0,0,0
O=c1c(Cl)c(N2CCN(c3ccccc3)CC2)cnn1C12CC3CC(CC(C3)C1)C2,0,0,85.8,0,0,0
Cc1ccc(OCc2n[nH]c(=S)n2-c2ccc(Cl)cc2)cc1,0,0,-,-,0,0
SMILES,SUMO HTRF inh,Rin1-Abl PPI inh,ALR inh,RBBP9 inhibitor,UBC13 inh,PREPL inh
Cc1c(C(=O)N2CCC3(CC2)CC(=O)c2ccccc2O3)cccc1[N+](=O)[O-],-,0,0,-,0,0
Cc1ccccc1OCC(=O)N(Cc1cccs1)C1CCS(=O)(=O)C1 (centres undefined),0,0,97,0,0,0
CC(=O)Oc1ccc(/C=N/NC(=O)C2CCCN2S(=O)(=O)c2ccc(Cl)cc2)cc1 (centres undefined),0,0,100,0,0,0
CS(=O)(=O)c1cccc(C(=O)Nc2cccc(S(=O)(=O)N3CCCC3)c2)c1,-,0,-,-,0,-
CC(=O)Nc1ccc(S(=O)(=O)NC(C)C(=O)NC(C)c2ccccc2)cc1 (centres undefined),0,0,99,0,0,0
C[C@H](CO)N1C[C@H](C)[C@@H](CN(C)Cc2ccc3c(c2)OCO3)Oc2c(NS(=O)(=O)c3cn(C)cn3)cccc2C1=O,-,0,0,-,0,0
Cc1ccc2nc(Cl)c(/C=N/NC(=O)c3ccccc3O)cc2c1,0,0,97,0,0,0
Cc1occc1C(=O)N/N=C/c1ccc2c(c1)OCO2,0,0,0,0,0,0
COc1cccc(-c2csc(NC3OC(=O)c4c3ccc(OC)c4OC)n2)c1 (centres undefined),0,0,97.3,0,0,0

# Screens deposited in PubChem BioAssay by several laboratories.
